Laboratory results taken from ChEMBL document CHEMBL4513216, “Probing the Open Global Health Chemical Diversity Library for Multistage-Active Starting Points for Next-Generation Antimalarials” (ACS Infect Dis, 2020).

assay: Toxicity liver stage against HepG2, at 10uM; assay type: cell-based; parameters: test concentration 10 uM, cell line HepG2-A16-CD81EGFP; conditions: human, HepG2-A16-CD81EGFP cells; read-out: INHIBITION
Summary of the method: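 Uninfected HepG2-A16-CD81EGFP cells, 3 × 10^3 per well, 1536-well, plated on prespotted compound at 10 μM final, parasite-free screening media added to match infected plates; puromycin 10 μM positive, DMSO 0.5% negative; run in parallel with 48 h PbLuc assay at 37 °C, 5% CO2; viability by CellTiter-Glo luminescence, normalized to controls.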

Point of comparison: `Cc1nnc2n1CCN(CCOc1ccccc1C#N)C2`, cytotoxicity at 10 µM -4.53%. Against it:
- N#CCCN(CC1CCCO1)C(=O)c1ccsc1 (stereo not given) — higher, 0.325%
- O=C(Cn1ccc2ccc(F)cc21)NC[C@@H]1CCCN2CCCC[C@H]12 — higher, 14%
- O=S1(=O)CCC(S(=O)(=O)c2cccc(S(=O)(=O)N3CCOCC3)c2)C1 (stereo not given) — higher, 3.42%
- CCN(CC)c1nc2ccsc2c(=O)n1CCC(=O)NC1CCCC1 — higher, 7.19%
- O=C(NC1CC1)[C@H]1COC[C@H]2CN(c3ncc(F)cn3)C[C@H]21 — higher, -0.664%
- CCn1cc2c(n1)C(COC)CN(Cc1ccoc1)C2 (stereo not given) — higher, 7.89%
- O=C(c1ccco1)N1CCCC2(CCN(CCN3CCCC3)C2=O)C1 (stereo not given) — lower, -4.73%
- CC(C)N1CCC2(CC1)NC(=O)c1cc(Br)ccc1-n1nnnc12 — higher, 9.26%
- Cc1cccnc1C(Cc1ccsc1)NC(=O)Cn1cccnc1=O (stereo not given) — higher, 3.08%
- CC(=O)N1CC2(CCCCN2Cc2ccc(Cl)cc2)Cc2ccccc21 (stereo not given) — higher, 14.5%
- FC(F)Oc1ccccc1CNCc1cc(Br)c2c(c1)OCO2 — higher, 10.7%
- Cc1ccc(C(=O)NCC(C)Cn2cccn2)c(=O)[nH]1 (stereo not given) — higher, 3.14%
- Cc1csc(C(C)(C)NCCOc2ccc(CC#N)cc2)n1 — higher, 1.74%
- Cc1nc(CN(C)S(=O)(=O)c2ccccc2Br)no1 — higher, 6.2%
- COc1ccc2c(c1)NC(=O)C2OC(=O)Cc1ccccc1C (stereo not given) — higher, 45.2%
- Cc1cc(NC(=O)C(C)NCCn2cccn2)no1 (stereo not given) — higher, 10.6%
- CCc1nnc(C2Cc3ccccc3CN2Cc2cc(C)no2)o1 (stereo not given) — lower, -7.4%
- Cc1noc(C)c1CNc1cccc(C(=O)N(C)c2ccccc2)c1 — higher, 17.5%
- CCCC(NC(=O)c1cc(C)c(F)cc1F)c1nnn[nH]1 (stereo not given) — higher, -2.59%
- CCN(CC1CN(Cc2cccc(C#N)c2)CCO1)c1cccnn1 (stereo not given) — higher, 17%
- Cc1ncc(CN(C)C2CCCN(c3cccnn3)C2)s1 (stereo not given) — higher, 0.709%
- CN1CCN(c2ccc(F)cc2C(N)=O)CC1 — higher, 6.11%
- CCN(C)S(=O)(=O)N(CC)Cc1cccc(-c2ccncc2)c1 — lower, -11.5%
- Cc1nnc(C(C)N(C)Cc2c(C)nn(-c3ccccc3C)c2C)o1 (stereo not given) — higher, -1.07%
- CC(=O)N1CCC(C(=O)NC(C)c2cccc(OC(F)F)c2)CC1 (stereo not given) — lower, -8.2%
- COc1ncc(Cl)c(NCc2ccc(C(=O)N(C)C)cc2)n1 — higher, 9.95%
- Cn1c(=O)oc2cc(Nc3ncc(C#N)cc3Cl)ccc21 — higher, 4.93%
- CN1CC(Nc2ccc(Br)cc2C#N)CCC1=O (stereo not given) — higher, 8.25%
- CCc1ccc(C(=O)O)cc1S(=O)(=O)N(C)c1cccc(C)c1 — lower, -8.2%
- Fc1ccc(NCc2ncc[nH]2)cc1Br — higher, 3.76%
- N#Cc1cccc(OCC(=O)N(Cc2ccncc2)C2CC2)c1 — lower, -44.2%
- OCc1cc2ccccc2nc1NCC1CC1 — lower, -46.2%
- O=C(CN1CCOC(Cn2cccn2)C1)NC(C1CC1)C1CC1 (stereo not given) — lower, -42.1%
- Cc1cnc(CCN(C)C(=O)c2cccc(C)c2O)s1 — higher, -2.48%
- CCc1nnc2n1CCN(Cc1nc3c(F)cccc3[nH]1)C2 — lower, -8.06%
- Cn1cc(C(=O)OCC(N)=O)c(-c2ccc(F)cc2F)n1 — lower, -7.85%
- CC(=O)N1CCCN(C(=O)c2oc(Br)cc2C)CC1 — lower, -13.6%
- COc1cc(N2CCC3(CC(=O)N(Cc4csc(C)n4)C3)C2)ncn1 (stereo not given) — lower, -104%
- CN(C)S(=O)(=O)N1CCC2(COCc3cnc(-c4cccnc4)nc32)C1 (stereo not given) — lower, -115%
- O=C(NCc1cccnc1)N1CCn2c(Cn3cccn3)cnc2C1 — lower, -71.1%
- CN(C)C(=O)N1CCc2c(COCC3CC3)cncc2C1 — lower, -68.2%
- Cc1noc(C)c1CN1C[C@@H]2COC[C@@H](C(=O)N3CCCO3)[C@@H]2C1 — lower, -69.9%
- CN1CCN([C@H]2COC[C@@H]3CN(Cc4cccnc4)C[C@@H]32)CC1 — lower, -77.9%
- CN(C)C(=O)CC1CC2(CCNCC2)c2cc(F)ccc21 (stereo not given) — higher, 6.54%
- COCCn1c2c(ccc1=O)CC(NS(C)(=O)=O)CC2 (stereo not given) — higher, 8.8%
- COc1ccccc1Nc1nc2c(s1)C(=O)CN(C(=O)CC(C)C)C2 — higher, 61.2%
- O=S(=O)(CCNCc1cc(O)c2cc(F)ccc2n1)N1CCCC1 — lower, -39.5%
- CN(CC(=O)N1CC(C)(C)[C@@](C)(O)C1)Cc1ccncc1 — lower, -49.4%
- O=C(NCC1CCCN(C(=O)NCCc2ccccc2)C1)c1ccco1 (stereo not given) — lower, -4.66%
- CC(C)N1CCOC(CC(=O)N2CCCN(Cc3ccncc3)CC2)C1 (stereo not given) — lower, -7.49%
- CSc1ccc(CN(C(=O)c2cc(=O)[nH]c(=O)[nH]2)C2CC2)cc1 — lower, -44.8%
- Cc1cccc(CN2CCN(c3ncnc4[nH]ccc34)CC2CCO)n1 (stereo not given) — higher, 10.8%
- Cc1ccccc1-n1ncc(C(C)N)c1C (stereo not given) — lower, -8.23%
- CN(C(=O)CC1=CCCCC1)C1CCCN(CCc2ccccc2)C1 (stereo not given) — higher, 7.23%
- CCN(Cc1noc(C)n1)C(=O)CCn1c(C)cc2ccccc21 — higher, -3.97%
- Cc1ncsc1CCC(=O)N1CCn2cccc2C1c1cccnc1 (stereo not given) — lower, -9.57%
- CNc1nc(C(=O)N2CCCC(CO)(CCCOC)C2)cs1 (stereo not given) — higher, 7.43%
- CC(C)N1CCCC(C(=O)N2CCN(c3nsc4ccccc34)CC2)C1 (stereo not given) — higher, 2.81%
- COCCN1CCC(C(=O)N(C)CCOc2ccc(C)cc2Cl)C1 (stereo not given) — higher, 13.4%
- O=C1CCCN1CCC1CCCCN1C(=O)c1ccc(SCCO)cc1 (stereo not given) — lower, -43%
- CCN(Cc1noc(CC(C)C)n1)Cc1ccccc1C(=O)O — lower, -51.6%
- CC(C)N1CCC(CC(=O)N2CCN(Cc3nccn3C)CC2)CC1 — higher, -3.91%
- CC(C)c1cc(NCc2csc(C(C)C)n2)nc(N)n1 — higher, 19.8%
- CN(Cc1ccco1)c1ccc(C(=O)NCCCc2ccccn2)cn1 — lower, -55.8%
- CCCn1ncc(C(=O)NC2CCN(C3CCOCC3)CC2)c1C — higher, 5.66%
- CC(=O)NC1CCN(c2nc(N(C)C)nc3c2CCN(C(C)=O)C3)CC1 — higher, 0.541%
- CN(Cc1ccncn1)c1nccc(CCC(F)(F)F)n1 — higher, 11.2%
- CCN(C)C[C@@H]1CN(S(=O)(=O)c2ccc(C#N)cc2)C[C@@H]1CO — higher, 13.5%
- CC(C)N(C)C(=O)CN1C(=O)OC[C@@H]1c1ccccc1 — lower, -47.7%
- CCn1cnc(NC(=O)N2CCC(c3ccc(Cl)cc3)C2)n1 (stereo not given) — higher, 0.0451%
- CCn1nc(C)cc1S(=O)(=O)N1CCC2(CCCN(C(C)C)C2=O)C1 (stereo not given) — lower, -16.3%
- CCC(C)N(Cc1cccnc1)Cc1cc2c(cc1Cl)OCO2 (stereo not given) — higher, 6.16%
- COCCCN1CCN([C@@H]2c3ccccc3C3(CCNCC3)[C@H]2O)CC1 — lower, -4.86%
- CCCc1nc(N(C)Cc2cnc(NC)nc2)c2cnn(C)c2n1 — higher, 3.42%
- Cc1cc(C)n2ncc(CN3CCC(n4cc(CCO)nn4)CC3)c2n1 — higher, 6.59%
- Cc1cc(C(F)(F)F)nc(CNC(=O)CCn2cccn2)n1 — higher, 1.7%
- CCNc1ncc(CN2C[C@@H](C(=O)O)[C@H](C3CC3)C2)cn1 — lower, -46.1%
- CN1CC(c2n[nH]c(=O)n2-c2cccc(Cl)c2)CC1=O (stereo not given) — higher, 3.24%
- CS(=O)(=O)N1CCN(c2ccnc(N3CCCCC3)n2)CC1 — higher, -0.359%
- O=C1CC[C@H]2CN(C3CCOCC3)CC[C@H]2N1CCC1=CCCCC1 — lower, -4.76%
- O=C(CC1=CCCCC1)N1CCC(Cn2cc(CCO)nn2)CC1 — higher, 3.88%
- O=c1cc(CN2CCCC(CCc3c(F)cccc3F)C2)[nH]c(=O)[nH]1 (stereo not given) — higher, -3.88%
- CC(C)(O)C1CCN(C(=O)Nc2nc(-c3ccccc3)ns2)CC1 — higher, 5.68%
- OCCN1CCN(Cc2coc(-c3ccccc3)n2)CC1 — lower, -5.03%
- CC(NC(=O)NCc1ccccc1)(C(=O)O)c1ccco1 (stereo not given) — higher, -3.37%
- CCc1ccsc1C(=O)N1CCCN(Cc2cnn(CC)c2)CC1 — higher, 0.501%
- Cc1ccc(OCC(O)CN2CCc3c(ncn3C3CC3)C2)cc1 (stereo not given) — higher, 0.2%
- Cc1ccc(-c2nc(CN3CCOC(CN(C)C)C3)co2)cc1 (stereo not given) — higher, -4.23%
- Cc1cn2nc(N3CCN(Cc4c(C)noc4C)CC3)sc2n1 — lower, -8.81%
- COCc1nc(C(=O)N2CCCC(n3ccnc3)C2)cs1 (stereo not given) — higher, -2.12%
- Cc1noc(C)c1CN1CCN(C(C)c2nc(C3CC3)no2)CC1 (stereo not given) — lower, -16.5%
- CCn1cc(NC(=O)CN2CCC(Oc3ccc(F)cc3)CC2)c(C)n1 — higher, 9.25%
- Cc1ccc(CN2CCc3c(nnn3C)C2COCc2ccccc2)s1 (stereo not given) — lower, -110%
- Cn1cc(N2CC[C@@H]3CN(Cc4ccncc4)C[C@H]3C2=O)cn1 — lower, -103%
- Cc1ccc(N2CCC3(CC2)CCN(C2CCOCC2)CC3)nn1 — higher, 5.5%
- CC(C)N1CCC2(CC1)CC(CC(N)=O)c1ccc(F)cc12 (stereo not given) — higher, 12.8%
- O=C(c1cscn1)N1CCc2c(COCC3CC3)cncc2C1 — lower, -105%
- Cc1ncsc1CN1CCn2c(COc3cccnc3)cnc2C1C (stereo not given) — higher, 9.16%
- Cc1ccc(CN2CC[C@@H]3OCCN(Cc4ccncc4)[C@H]3CC2)s1 — higher, 6.84%
- CN(Cc1ccncc1)C1CC2(CCN(c3ncccn3)CC2)C1 — higher, 13.1%
- COc1ccc(C[C@H]2CN(Cc3ccoc3)CC[C@@H]2OC)cc1 — higher, 2.51%
- O=C(c1cccc(F)c1)N1CC[C@H]2[C@H]1CCN2CC1CCOCC1 — lower, -75.4%
- CN1CCO[C@@H]2CN(C(=O)c3ccc4ncccc4c3)CC[C@@H]2C1 — lower, -112%
- Cc1ccc(Nc2nccc(C3CCN(C(=O)CN)C3)n2)nc1 (stereo not given) — lower, -18.5%
- CN1CC2(CCN(S(=O)(=O)C3CC3)CC2)c2ccccc21 — higher, -4.35%
- CCN1C[C@H]2[C@@H](C1)N(S(=O)(=O)c1cccnc1)CC[C@H]2OC — higher, -1.78%
- Cn1cnc2c1C(COCC1CC1)CN(C(=O)c1cscn1)C2 (stereo not given) — higher, 0.922%
- NC1CC(C(F)(F)F)=NC=C1c1ccc(Cl)cc1 (stereo not given) — higher, 50.2%
- O=C(c1cccc(CNCC=Cc2ccccc2)c1)N1CCCC1 — higher, 9.46%
